Assay [1] relates to HOP-92. Nature of the assay: Antiproliferative activity against HOP92 cell line. The class given is functional, cell-based. Particulars: Homo sapiens. Put shortly:
(§1)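 Growth inhibition was tested in vitro across the NCI Developmental Therapeutics Program 60-line human cancer panel at nanomolar to micromolar concentrations.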

The test system of assay [2] is Plasmodium falciparum. Kind of assay: Antimalarial activity against chloroquine-sensitive Plasmodium falciparum NF54 in mice (Mus musculus) by subcutaneous dose. The class given is functional. The settings on record: NF54, sc. The method, boiled down: (§2)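 In mice, a single dose of 3, 10 or 30 mg/kg was given orally or subcutaneously. ED50 in mg/kg was derived from these doses following a published protocol.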

Assay [3] has as its system HeLa. Kind of assay: Antiproliferative activity against HeLa cell line. The class given is functional, cell-based. The settings on record: Homo sapiens. The method, boiled down:
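HeLa human cervical cancer cells were tested in vitro with an XTT tetrazolium colorimetric proliferation assay, using a modified version of a reported protocol. IC50 was determined.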

Assay [4] deals with BT-549. Nature of the assay: Antiproliferative activity against BT549 cell line. It is filed as functional, cell-based. Particulars: Homo sapiens. The method, boiled down:
as §1

For assay [5], the system named is Plasmodium falciparum. Nature of the assay: Antimalarial activity against chloroquine-sensitive Plasmodium falciparum NF54. The class given is functional, organism-based.
Assay [6] relates to SK-MEL-5. Nature of the assay: Antiproliferative activity against SK-MEL-5 cell line. It is filed as functional, cell-based. The settings on record: Homo sapiens. Put shortly:
as §1

Assay [7] has as its system Plasmodium falciparum. Nature of the assay: Antimalarial activity against chloroquine-sensitive Plasmodium falciparum NF54 in mice (Mus musculus) by peroral dose. The class given is functional. The settings on record: NF54, po. Put shortly:
as §2

In general, ED50 refers to the midpoint of the dose-response relation. Broadly, the IC50 is the point on the concentration scale where inhibition reaches its midpoint. A low value points to higher potency.

Calls of active or inactive are those of the source. The rule behind the calls is not given here.

As for `COC(=O)c1cc(C[C@H]2O[C@@H]3O[C@]4(C)CC[C@H]5[C@H](C)CC[C@@H]([C@H]2C)[C@@]35OO4)c(C[C@H]2O[C@@H]3O[C@]4(C)CC[C@H]5[C@H](C)CC[C@@H]([C@H]2C)[C@@]35OO4)cc1C(=O)OC`, the outcome in assay [1], in assay [4] and in assay [6] was Active. Further, the 50% effect level in assay [2] (ED50) was put at a dose of 0.71 mg/kg. Moreover, the half-inhibitory concentration (IC50) came out at 500 nM in assay [3] and 1.6 nM in assay [5].
Regarding `C=C(C[C@H]1O[C@@H]2O[C@]3(C)CC[C@H]4[C@H](C)CC[C@@H]([C@H]1C)[C@@]24OO3)C(=C)C[C@H]1O[C@@H]2O[C@]3(C)CC[C@H]4[C@H](C)CC[C@@H]([C@H]1C)[C@@]24OO3`, in assay [5], 2.9 nM corresponded to half-maximal inhibition (IC50).
In turn, `C[C@H]1[C@@H](Cc2cc3c(cc2C[C@H]2O[C@@H]4O[C@]5(C)CC[C@H]6[C@H](C)CC[C@@H]([C@H]2C)[C@@]46OO5)COP(=O)(Oc2ccccc2)OC3)O[C@@H]2O[C@]3(C)CC[C@H]4[C@H](C)CC[C@@H]1[C@@]24OO3` (some centres not stated) had an IC50 in assay [5] of 3.7 nM.
On the same count and under the same terms, the same measure for `CCOP(=O)(OCC)OCc1cc(C[C@H]2O[C@@H]3O[C@]4(C)CC[C@H]5[C@H](C)CC[C@@H]([C@H]2C)[C@@]35OO4)c(C[C@H]2O[C@@H]3O[C@]4(C)CC[C@H]5[C@H](C)CC[C@@H]([C@H]2C)[C@@]35OO4)cc1COP(=O)(OCC)OCC`: 3 nM; for `C[C@H]1[C@@H](Cc2cc(C(=O)O)c(C(=O)O)cc2C[C@H]2O[C@@H]3O[C@]4(C)CC[C@H]5[C@H](C)CC[C@@H]([C@H]2C)[C@@]35OO4)O[C@@H]2O[C@]3(C)CC[C@H]4[C@H](C)CC[C@@H]1[C@@]24OO3`: 360 nM.
As to `C[C@H]1[C@H](OC(=O)CCC(=O)[O-])O[C@@H]2O[C@@]3(C)CC[C@H]4[C@H](C)CC[C@@H]1[C@@]24OO3.[Na+]` [SODIUM ARESUNATE], the ED50 in assay [2] turned out to be 2.2 mg/kg; in assay [7] it was 4 mg/kg.
`C[C@@H]1CC[C@H]2[C@@H](C)C(=O)O[C@@H]3O[C@@]4(C)CC[C@@H]1[C@]32OO4` [ARTEMISININ] had a concentration for half-maximal inhibition (IC50) in assay [5] of 6.6 nM.
For `C[C@H]1[C@@H](Cc2cc(CO)c(CO)cc2C[C@H]2O[C@@H]3O[C@]4(C)CC[C@H]5[C@H](C)CC[C@@H]([C@H]2C)[C@@]35OO4)O[C@@H]2O[C@]3(C)CC[C@H]4[C@H](C)CC[C@@H]1[C@@]24OO3`, the ED50 in assay [2] is 0.06 mg/kg; in assay [7], 2.6 mg/kg. In addition, the 50% inhibitory concentration (IC50) was found to be 46.5 nM in assay [3] and 0.77 nM in assay [5].

The values are drawn from ChEMBL document CHEMBL1147647, “Second generation, orally active, antimalarial, artemisinin-derived trioxane dimers with high stability, efficacy, and anticancer activity” (J Med Chem, 2006).
